The record followed here is ChEMBL document CHEMBL2169845 (J Med Chem, 2012).

Each structure is given as a SMILES string. Calls of active or inactive are those of the source.

The target of series [1] is T1, Apoptosis regulator Bcl-2 (Homo sapiens, UniProt P10415).
Series [2] has as its system Mus musculus. Briefly: Toxicity in SCID mouse assessed as body weight loss at 25 mg/kg, iv administered 5 days per week for 2 weeks relative to vehicle-treated control. The settings on record: in vivo. The series is classed as organism-based. On the set-up: dose 25 mg/kg, route intravenous. The essentials:
(§1)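 Tolerability tested in SCID mice given daily i.v. doses, 5 days a week for 2 weeks. Body weight loss tracked against a 10% threshold.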

Series [3] can be described thus: Cytotoxicity against human NCI-H146 cells assessed as growth inhibition after 4 days by WST-8 assay. The format is functional, cell-based. The settings on record: NCI-H146, 96 h. A general note: Tetrazolium dyes change colour on reduction, which living cells bring about.
A short description of series [4]: Antitumor activity against human NCI-H146 cells xenografted in SCID mouse assessed as tumor free incidence at 25 mg/kg, iv measured on day 58 post tumor implantation. The format is functional. Summed up: (§2)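 SCID mice bearing H146 xenografts randomized at 40–110 mm3 tumor volume (mean 70 mm3), 8 per group. Dosed intravenously, daily, 5 days a week for 2 weeks, with a vehicle control group. Tumor size and body weight measured 3 times weekly during dosing and twice weekly afterwards. Tumor volumes reported as mean ± SEM.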
(In general: A xenograft is tissue or cells of one species grown in another, often human tumour cells in immunodeficient mice.)

Series [5] has as its system NCI-H146. The series can be described thus: Induction of apoptosis in human NCI-H146 cells xenografted in SCID mouse assessed as caspase 3 cleavage at 25 mg/kg, iv after 3 to 24 hrs by Western blot analysis. Also on record: dose 25 mg/kg. The format is functional, organism-based. The essentials:
(§3)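 SCID mice bearing H146 xenografts (100–200 mm3) received one i.v. dose, with a vehicle control group. Tumors harvested at 3, 6 and 24 h. PARP cleavage and caspase-3 cleavage assessed by Western blot.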

The subject of series [6] is NCI-H146. Briefly: Induction of apoptosis in human NCI-H146 cells assessed as caspase 3 activation at 10 nM after 24 hrs by Western blot analysis. The series is classed as functional, cell-based. Summed up: (§4)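 H146 cells treated for 24 hr, then lysed on ice for 20 min in RIPA buffer with PMSF and protease inhibitors. Cleared lysates normalized by protein assay and run on 4–20% SDS-PAGE, then blotted to PVDF. Probed with rabbit antibodies to PARP and caspase-3 (cleaved forms detected), GAPDH as loading control, with HRP chemiluminescence detection.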

Series [7] concerns NCI-H146. The series can be described thus: Antitumor activity against human NCI-H146 cells xenografted in SCID mouse assessed as tumor free incidence at 25 mg/kg, iv measured on day 47 post tumor implantation. The format is functional, organism-based. Also on record: dose 25 mg/kg. Summed up:
as §2

The test system of series [8] is NCI-H146. The series can be described thus: Antitumor activity against human NCI-H146 cells xenografted in SCID mouse assessed as tumor regression at 25 mg/kg, iv administered 5 days per week for 2 weeks. The series is classed as functional, organism-based. Also on record: dose 25 mg/kg. Summed up:
as §2

Series [9] has as its system NCI-H146. Briefly: Induction of apoptosis in human NCI-H146 cells assessed as cell viability after 24 hrs by trypan blue exclusion assay. The format is functional, cell-based. The essentials: (§5)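 H146 cells exposed to a range of compound concentrations for 24 hr, then harvested and stained with trypan blue. Cells staining blue or looking morphologically unhealthy were scored as dead. At least 100 cells counted per sample.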

A short description of series [10]: Toxicity in iv dosed SCID mouse administered 5 days per week for 2 weeks. The series is classed as organism-based. The settings on record: in vivo.
The subject of series [11] is Mus musculus. Briefly: Toxicity in SCID mouse assessed as body weight loss at 50 mg/kg, iv administered 5 days per week for 2 weeks relative to vehicle-treated control. The format is organism-based. Also on record: dose 50 mg/kg, route intravenous. The settings on record: in vivo. The essentials:
as §1

Series [12] concerns NCI-H146. The series can be described thus: Induction of apoptosis in human NCI-H146 cells xenografted in SCID mouse assessed as PARP cleavage at 25 mg/kg, iv after 3 to 6 hrs by Western blot analysis. The series is classed as functional, organism-based. On the set-up: dose 25 mg/kg. Summed up: as §3
The nature of series [13]: Inhibition of c-terminally truncated N-terminal 8xHis-tagged human Bcl-xL deletion mutant expressed in Escherichia coli BL21 (DE3) after 2 hrs by fluorescence polarization assay. (In general: In fluorescence polarisation assays a small probe gives low polarisation when free and higher when bound to something large.)
The next series has as its system NCI-H1417. Briefly: Cytotoxicity against human H1417 cells assessed as growth inhibition after 4 days by WST-8 assay. The series is classed as functional, cell-based. Conditions: NCI-H1417, 96 h.
The subject of series [14] is NCI-H146. The series can be described thus: Induction of apoptosis in human NCI-H146 cells assessed as cell viability at 10 nM after 24 hrs by trypan blue exclusion assay. The series is classed as functional. Conditions: NCI-H146, 24 h, read-out: Activity. Summed up:
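H146 small-cell lung cancer cells exposed to serial compound concentrations for 24 hr, then collected and stained with trypan blue. Blue-stained or morphologically unhealthy cells were scored as dead, with at least 100 cells counted per sample.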

Series [15] concerns NCI-H146. Briefly: Induction of apoptosis in human NCI-H146 cells assessed as PARP cleavage at 10 nM after 24 hrs by Western blot analysis. The format is functional, cell-based. The essentials: as §4
Series [16] has as its target T1, Apoptosis regulator Bcl-2. Briefly: Inhibition of N-terminal 6xHis-tagged human Bcl-2 expressed in Escherichia coli BL21 (DE3) after 2 hrs by fluorescence polarization assay.
Series [17] relates to Mus musculus. Briefly: Toxicity in SCID mouse assessed as body weight loss at 10 mg/kg, iv administered 5 days per week for 2 weeks relative to vehicle-treated control. The settings on record: in vivo. The series is classed as organism-based. On the set-up: dose 10 mg/kg, route intravenous. The essentials:
as §1

The subject of series [18] is NCI-H146. Briefly: Induction of apoptosis in human NCI-H146 cells assessed as caspase 3 activation at 30 nM after 24 hrs by Western blot analysis. The format is functional, cell-based. Summed up: as §4
Series [19] has as its system NCI-H146. The series can be described thus: Induction of apoptosis in human NCI-H146 cells assessed as cell viability at 30 to 100 nM after 24 hrs by trypan blue exclusion assay. The series is classed as functional. Summed up: as §5
Series [20] relates to NCI-H146. The series can be described thus: Induction of apoptosis in human NCI-H146 cells assessed as PARP cleavage at 30 nM after 24 hrs by Western blot analysis. The format is functional, cell-based. The essentials: as §4
Series [21] deals with NCI-H146. Briefly: Induction of apoptosis in human NCI-H146 cells assessed as caspase 3 activation at 100 nM after 24 hrs by Western blot analysis. The format is functional, cell-based. Summed up:
as §4

Series [22] relates to NCI-H146. Briefly: Induction of apoptosis in human NCI-H146 cells xenografted in SCID mouse assessed as caspase 3 cleavage at 50 mg/kg, iv after 3 to 24 hrs by Western blot analysis. The format is functional, organism-based. Also on record: dose 50 mg/kg. The essentials:
as §3

For series [23], the system named is NCI-H146. The series can be described thus: Induction of apoptosis in human NCI-H146 cells assessed as PARP cleavage at 100 nM after 24 hrs by Western blot analysis. The format is functional, cell-based. Summed up: as §4
Series [24] deals with NCI-H146. The series can be described thus: Antitumor activity against human NCI-H146 cells xenografted in SCID mouse assessed as tumor regression at 50 mg/kg, iv administered 5 days per week for 2 weeks. On the set-up: dose 50 mg/kg. The series is classed as functional, organism-based. Summed up:
as §2

For series [25], the system named is NCI-H146. Briefly: Induction of apoptosis in human NCI-H146 cells xenografted in SCID mouse assessed as PARP cleavage at 50 mg/kg, iv after 3 to 6 hrs by Western blot analysis. The series is classed as functional, organism-based. On the set-up: dose 50 mg/kg. Summed up: as §3
The test system of series [26] is NCI-H146. The series can be described thus: Antitumor activity against human NCI-H146 cells xenografted in SCID mouse assessed as tumor growth inhibition at 50 mg/kg, iv administered 5 days per week for 2 weeks. The series is classed as functional, organism-based. On the set-up: dose 50 mg/kg. The essentials: as §2
Series [27] deals with Mus musculus. The series can be described thus: Toxicity in SCID mouse assessed as body weight loss at 75 mg/kg, iv administered 5 days per week for 2 weeks relative to vehicle-treated control. The series is classed as organism-based. Also on record: dose 75 mg/kg, route intravenous. The settings on record: in vivo. The essentials: as §1

T1 sequence (P10415 whole entry): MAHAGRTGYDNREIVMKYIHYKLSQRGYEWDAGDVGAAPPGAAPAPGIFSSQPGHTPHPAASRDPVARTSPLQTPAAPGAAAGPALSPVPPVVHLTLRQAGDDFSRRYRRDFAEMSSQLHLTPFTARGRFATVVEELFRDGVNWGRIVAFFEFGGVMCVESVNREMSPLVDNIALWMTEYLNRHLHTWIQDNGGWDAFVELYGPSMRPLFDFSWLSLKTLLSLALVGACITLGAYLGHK

A word on the Ki: it is a dissociation constant, usually derived from enzyme kinetics or from competition with a known ligand. The term IC50 denotes the concentration at which inhibition is half-maximal. `CCn1c(C)c(C(=O)O)c(-c2cccc(N3CCN(c4ccc(NS(=O)(=O)c5ccc(N[C@H](CCN6CCC(O)CC6)CSc6ccccc6)c(S(=O)(=O)C(F)(F)F)c5)cc4)CC3)c2)c1-c1ccc(Cl)cc1`: the inhibitory constant (Ki) in series [1] amounted to 1.2 nM. The Activity in the series on Mus musculus [2] is less than 10%; in series [4], 71%; in the series on NCI-H146 [9] it was “Dose-dependent effect”; in the series with Mus musculus [11], more than 10%. Also, the IC50 in series [3] is 22 nM; in series [13], 6 nM; in the series with NCI-H1417, 21 nM; in series [16] it was 5.4 nM. Besides, the outcome in the series with NCI-H146 [5], in the series on NCI-H146 [6], with NCI-H146 [7], in the series with NCI-H146 [8], in the series with NCI-H146 [12] and with NCI-H146 [15] was Active. The compound further displayed an MTD at 2 weeks in [10] of 25 mg/kg. For the same compound, in the series with NCI-H146 [14], the viability at 0.01 µM is more than 50%.
Regarding `Cc1c(C(=O)O)c(-c2cccc(N3CCN(c4ccc(NS(=O)(=O)c5ccc(N[C@H](CCN6CCC(O)CC6)CSc6ccccc6)c(S(=O)(=O)C(F)(F)F)c5)cc4)CC3)c2)c(-c2ccc(Cl)cc2)n1C(C)C`, the results for the Activity in the series with Mus musculus [17], with Mus musculus [2] and with NCI-H146 [9] were less than 10%, more than 10% and “Dose-dependent effect”, respectively. In series [1], this compound registered an inhibitory constant (Ki) of 0.8 nM. For the same compound, the half-maximal inhibitory concentration (IC50) in series [3] was 13 nM; in [13], 3.9 nM; with NCI-H1417, 9 nM; in series [16] it was 4 nM. Further, in [10], the MTD at 2 weeks came out at 10 mg/kg. Further, the viability at 0.01 µM in the series on NCI-H146 [14] was more than 50%.
For `CC1(C)CCC(c2ccc(Cl)cc2)=C(CN2CCN(c3ccc(C(=O)NS(=O)(=O)c4ccc(N[C@H](CCN5CCOCC5)CSc5ccccc5)c(S(=O)(=O)C(F)(F)F)c4)cc3)CC2)C1` [NAVITOCLAX], the result in the series with NCI-H146 [18] and in the series with NCI-H146 [20] was Active. Further, the Activity is more than 50% in the series on NCI-H146 [19] and “Dose-dependent effect” in the series with NCI-H146 [9].
In turn, `Cc1c(C(=O)O)c(-c2cccc(N3CCN(c4ccc(NS(=O)(=O)c5ccc(N[C@H](CCN6CCC(O)CC6)CSc6ccccc6)c(S(=O)(=O)C(F)(F)F)c5)cc4)CC3)c2)c(-c2ccc(Cl)cc2)n1C` returned a Ki in series [1] of 2.4 nM. The result in the series on NCI-H146 [21], in the series on NCI-H146 [22], with NCI-H146 [23] and with NCI-H146 [25] was Active. Further, the concentration for half-maximal inhibition (IC50) came to 108 nM in series [3], 7 nM in [13], 125 nM in the series with NCI-H1417 and 10.2 nM in series [16]. Moreover, the outcome with NCI-H146 [24] was inactive. Also, the Activity entry in the series on NCI-H146 [9] is “Dose-dependent effect”; with Mus musculus [11], less than 10%; in the series on Mus musculus [27], more than 10%. In [10], the MTD at 2 weeks worked out at 50 mg/kg. In addition, in the series on NCI-H146 [26], the TGI entry was “Active”.
